From paper PMC10712300 (Protein and peptide letters, 2021)
Ends that are not written are not given here.

Assays:
[1] = patients with type 1 diabetes taking hIAPP mimetic supplements; cited from earlier work
RIN-m cells [2] = test: LDH cytotoxicity assay; assay type: cell-based; conditions: 48 h at 37°C; for LDH release / plasma membrane damage, peptide alone: 12.8 μM IAPP alone; for LDH cytotoxicity of hIAPP mixed with animal IAPP: 12.8 μM hIAPP + 12.8 μM animal IAPP (1:1)
Procedure, shortened: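 RIN-m cells were plated overnight and refed with RPMI-1640 + 10% FBS. HFIP-dried IAPPs were resuspended in the same medium by scraping and 30 s vortexing. Each IAPP was added at 12.8 μM, or hIAPP + animal IAPP 1:1, for 48 h at 37°C, 5% CO2. Spontaneous (water) and maximum (lysis buffer) release wells ran 45 min. Supernatant reaction: 30 min RT dark, then stop. A450/A620; % cytotoxicity by kit equation.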

RIN-m cells [3] = test: Cell morphology imaging; assay type: cell-based; conditions: for RIN-m cell morphology, peptide alone: 12.8 μM IAPP alone (absence of hIAPP for animal variants); for RIN-m cell morphology, hIAPP mixed with animal IAPP: 12.8 μM hIAPP + animal IAPP, 1:1 ratio
[4] = test system: hIAPP aggregation / fibril formation; conditions: cited from earlier work
[5] = cited from earlier work
[6] = AFM / amyloid fibril formation of an IAPP peptide by itself; assay type: physicochemical; conditions: 37 μM hIAPP alone, 20 mM tris pH 7.40, 37°C, 40 min shaking, deposited onto mica
Procedure, shortened: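 HFIP stocks of peptide (0.125 mg/mL) were sonicated 10 min and held at −80°C. HFIP was removed under vacuum and peptide dissolved in 20 mM Tris pH 7.40. hIAPP was held at 37 μM, alone or with animal IAPP at 37 μM (1:1). Incubation: 37°C, 200 rpm, 40 min. Samples were spotted on fresh mica for 5 min, water-washed, dried, and imaged by AC-mode AFM without flattening.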

## pramlintide
[1]
  average weight loss: about 2 kg

## rat IAPP: synthetic naturally occurring rat variant of IAPP, non-amyloidogenic
RIN-m cells [2]
  LDH release / plasma membrane damage, peptide alone: very little effect on the cellular plasma membrane
  LDH cytotoxicity of hIAPP mixed with animal IAPP: increased the amount of cytotoxicity in the cell
RIN-m cells [3]
  RIN-m cell morphology, peptide alone: did not cause significant changes to RIN-m morphology
  RIN-m cell morphology, hIAPP mixed with animal IAPP: many cells with a round shape and detached from the plate
[4]
  inhibition of hIAPP aggregation (literature): modest inhibitors of hIAPP aggregation
[5]
  independent aggregation, fibril formation and toxicity to living cells: does not independently aggregate, form fibrils, or show toxicity to living cells

## cat IAPP: synthetic naturally occurring cat variant of IAPP (KCNTATCATQRLANFLIRSSNNLGAILSPTNVGSNTY; ends and bridges not checked; cysteine pairing not given here; UniProt P12967 34-70, looked up)
RIN-m cells [2]
  LDH release / plasma membrane damage, peptide alone: some damage to the plasma membrane of the cells, but much less compared to hIAPP
  LDH cytotoxicity of hIAPP mixed with animal IAPP: decreased the toxicity of hIAPP and reduced the amount of damage to the plasma membrane
RIN-m cells [3]
  RIN-m cell morphology, peptide alone: some rounding of cells and detaching from the plate
  RIN-m cell morphology, hIAPP mixed with animal IAPP: cells looking better than cells incubated with hIAPP alone

## Human Islet Amyloid Polypeptide (KCNTATCATQRLANFLVHSSNNFGAILSSTNVGSNTY; Islet amyloid polypeptide; UniProt P10997 34-70, looked up) [hIAPP, reference compound]
[6]
  fibril formation of the peptide alone (AFM): forms high-density plaques of fibrils
RIN-m cells [2]
  LDH release / plasma membrane damage, peptide alone: increased the release of LDH into the media
RIN-m cells [3]
  RIN-m cell morphology, peptide alone: changes in cellular shape, formation of granular nuclear structures, and detachment of numerous cells from the plate surface
